Series [1] deals with Hepatocyte. Description: Detection of compound level in rat hepatocytes treated with 25 uM of BMS-562086 after 3 hrs by HPLC analysis. The series is classed as ADME, cell-based. The gist of the method:
(§1)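 Mouse, rat, dog, monkey and human hepatocytes (trypan blue viability checked) at 1.0×10^6 cells/ml in Krebs-Henseleit buffer were incubated with 25 µM compound, in duplicate. Conditions were 37°C, 95/5 O2/CO2, orbital shaking, 3 h. 7-Ethoxycoumarin and 7-hydroxycoumarin (100 µM) served as positive controls, with a cell-free negative control. Reactions were quenched with ice-cold acetonitrile, then sonicated and centrifuged; supernatants were analysed by LC/MS/MS.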

Series [2] has as its system Hepatocyte. The experiment in a line: Detection of compound level in mouse hepatocytes treated with 25 uM of BMS-562086 after 3 hrs by HPLC analysis. The series is classed as ADME, cell-based. The gist of the method:
as §1

Series [3] in a line: Detection of compound level in cynomolgus monkey cryopreserved hepatocytes treated with 25 uM of BMS-562086 after 3 hrs by HPLC analysis. It counts as ADME, cell-based, Macaca fascicularis, Hepatocyte. The essentials: as §1
A short description of series [4]: Detection of compound level in beagle dog hepatocytes treated with 25 uM of BMS-562086 after 3 hrs by HPLC analysis. It counts as ADME, cell-based, Canis lupus familiaris, Hepatocyte. The essentials:
as §1

The subject of series [5] is Hepatocyte. Description: Detection of compound level in human cryopreserved hepatocytes treated with 25 uM of BMS-562086 after 3 hrs by HPLC analysis. It counts as ADME, cell-based. The gist of the method:
as §1

Series [6] is described as follows: Apparent permeability from apical to basolateral side in human Caco2 cells. It counts as ADME, cell-based. The conditions noted are these: Caco-2. The essentials: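 Caco-2 cells (passage 50-60) were seeded at 60,000 cells/cm2 on polycarbonate Transwells and cultured 21-25 days. Transport buffer was HBSS with 2% DMA, pH 7.4. Compound was applied apically at 25 µM at 37°C. Only monolayers with TEER 400-500 Ω cm2 at start and end were used, with mannitol as an integrity probe. Papp = (dQ/dt)/(A×C0).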

As to `CCOc1ccc2ccc(=O)oc2c1`, the Drug metabolism result in series [1], in series [2], in series [3], in series [4] and in series [5] was “metabolite_detected” each time.

As for `OC[C@@H](O)[C@@H](O)[C@H](O)[C@H](O)CO` [MANNITOL], the Papp A→B in series [6] turned out to be 0.21 ×10⁻⁶ cm/s.

Take `O=c1ccc2ccc(O)cc2o1` [UMBELLIFERONE]: the Drug metabolism result in series [1], in series [2], in series [3], in series [4] and in series [5] was “metabolite_detected” in each case.

Values taken from ChEMBL document CHEMBL3526146, “In vitro and in vivo metabolism and pharmacokinetics of BMS-562086, a potent and orally bioavailable corticotropin-releasing factor-1 receptor antagonist” (Drug Metab Dispos, 2012).
